The values below come from ChEMBL document CHEMBL1133005, “Improving the oral bioavailability of the iron chelator HBED by breaking the symmetry of the intramolecular H-bond network” (J Med Chem, 2000).

Common to all, as to format: physicochemical
Data set [1] is described as follows: Evaluated for ionization constant (pKa3) by titrations performed in the presence of EtOH and at a dielectric constant of 52. Particulars: EtOH cosolvent; read-out: pKa3. In short, it runs like this:
(§1)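 pH-metric titration in mixed water/cosolvent media (MeOH or EtOH, depending on the ligand) at several cosolvent proportions, each proportion setting the dielectric constant. Electrode calibrated with pH 7.00 phosphate buffer and standardized after a blank titration by a nonlinear semiempirical fit. Readings were converted to pcH to give concentration-scale constants.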

A short description of data set [2]: Evaluated for ionization constant (pKa3) by titrations performed in the presence of EtOH and at a dielectric constant of 57. As to conditions: EtOH cosolvent; read-out: pKa3. The procedure, abridged: as §1
The nature of data set [3]: Evaluated for ionization constant (pKa3) by titrations performed in the presence of EtOH and at a dielectric constant of 63. Particulars: EtOH cosolvent; read-out: pKa3. In short, it runs like this:
as §1

Data set [4] can be described thus: Evaluated for ionization constant (pKa3) by titrations performed using the method of Yasuda and Shedlovsky. Particulars: read-out: pKa3. The procedure, abridged: (§2)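 Aqueous constants were extrapolated by the Yasuda–Shedlovsky method from pH-metric titrations run at several MeOH or EtOH cosolvent levels. Electrode calibrated with pH 7.00 phosphate buffer and standardized after a blank titration. Values are expressed on the pcH (-log[H+]) concentration scale.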

The nature of data set [5]: Evaluated for ionization constant (pKa4) by titrations performed in the presence of EtOH and at a dielectric constant of 52. As to conditions: EtOH cosolvent; read-out: pKa4. In short, it runs like this:
as §1

Data set [6] in a line: Evaluated for ionization constant (pKa4) by titrations performed in the presence of EtOH and at a dielectric constant of 57. As to conditions: EtOH cosolvent; read-out: pKa4. In short, it runs like this:
as §1

Data set [7] in a line: Evaluated for ionization constant (pKa4) by titrations performed in the presence of EtOH and at a dielectric constant of 63. As to conditions: EtOH cosolvent; read-out: pKa4. The procedure, abridged: as §1
A short description of data set [8]: Evaluated for ionization constant (pKa4) by titrations performed using the method of Yasuda and Shedlovsky. Particulars: read-out: pKa4. In short, it runs like this:
(§3)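 Potentiometric pH titration. The electrode is calibrated with pH 7.00 phosphate buffer. A blank titration before each set standardizes the electrode by a nonlinear semiempirical equation, and readings are converted to the concentration scale pcH = −log[H+]. Runs use varying amounts of MeOH or EtOH cosolvent, and aqueous pKa values are extrapolated by the Yasuda–Shedlovsky method. Low pKa values (pH < 2) are determined by spectrophotometric titration.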

The nature of data set [9]: Evaluated for ionization constant (pKa2) by titrations performed in the presence of EtOH and at a dielectric constant of 52. As to conditions: EtOH cosolvent, dielectric constant 52; read-out: pKa2. The procedure, abridged:
as §1

The nature of data set [10]: Evaluated for ionization constant (pKa2) by titrations performed in the presence of EtOH and at a dielectric constant of 57. Particulars: EtOH cosolvent, dielectric constant 57; read-out: pKa2. The procedure, abridged: as §1
Data set [11] can be described thus: Evaluated for ionization constant (pKa2) by titrations performed using method of Yasuda and Shedlovsky. Particulars: read-out: pKa2. In short, it runs like this:
as §2

A short description of data set [12]: Partition coefficient (logP) (chloroform). The procedure, abridged: (§4)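 Free-ligand partition coefficients are measured by the pH-metric technique. This uses two linked titrations: a normal aqueous titration, then a two-phase titration in the presence of the partition solvent.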
Data set [13] in a line: Partition coefficient (logP) (cyclohexane). In short, it runs like this: as §4
Data set [14] can be described thus: Partition coefficient (logP). Particulars: octanol/water. In short, it runs like this: as §4
Data set [15] in a line: Evaluated for ionization constant (pKa1) by titrations performed using method of Yasuda and Shedlovsky. Particulars: read-out: pKa1. The procedure, abridged:
as §2

A short description of data set [16]: Evaluated for ionization constant (pKa5) by titrations performed in presence of MeOH solvent at a dielectric constant of 56. Particulars: MeOH cosolvent; read-out: pKa5. In short, it runs like this:
as §3

Data set [17] is described as follows: Evaluated for ionization constant (pKa5) by titrations performed in presence of MeOH solvent at a dielectric constant of 62. As to conditions: MeOH cosolvent; read-out: pKa5. The procedure, abridged:
as §3

Data set [18] can be described thus: Evaluated for ionization constant (pKa3) by titrations performed in absence of cosolvent and at a dielectric constant of 78. As to conditions: no cosolvent; read-out: pKa3.
Data set [19] in a line: Evaluated for ionization constant (pKa3) by titrations performed in presence of MeOH solvent at a dielectric constant of 49. As to conditions: MeOH cosolvent; read-out: pKa3. In short, it runs like this:
as §1

The nature of data set [20]: Evaluated for ionization constant (pKa3) by titrations performed in presence of MeOH solvent at a dielectric constant of 56. Particulars: MeOH cosolvent; read-out: pKa3. In short, it runs like this: as §1
Data set [21] can be described thus: Evaluated for ionization constant (pKa3) by titrations performed in presence of MeOH solvent at a dielectric constant of 62. Particulars: MeOH cosolvent; read-out: pKa3. The procedure, abridged: as §1
Data set [22] can be described thus: Evaluated for ionization constant (pKa4) by titrations performed in presence of MeOH solvent at a dielectric constant of 49. Particulars: MeOH cosolvent; read-out: pKa4. The procedure, abridged: as §1
A short description of data set [23]: Evaluated for ionization constant (pKa4) by titrations performed in presence of MeOH solvent at a dielectric constant of 56. As to conditions: MeOH cosolvent; read-out: pKa4. In short, it runs like this: as §1
The nature of data set [24]: Evaluated for ionization constant (pKa4) by titrations performed in presence of MeOH solvent at a dielectric constant of 62. As to conditions: MeOH cosolvent; read-out: pKa4. In short, it runs like this:
as §1

The nature of data set [25]: Evaluated for ionization constant (pKa4) by titrations performed in presence of MeOH solvent at a dielectric constant of 78. Particulars: MeOH cosolvent; read-out: pKa4.
A short description of data set [26]: Evaluated for ionization constant (pKa5) by titrations performed in presence of MeOH solvent at a dielectric constant of 49. Particulars: MeOH cosolvent; read-out: pKa5. The procedure, abridged: as §3
Data set [27] in a line: Evaluated for ionization constant (pKa5) by titrations performed using the method of Yasuda and Shedlovsky. Particulars: read-out: pKa5. The procedure, abridged: as §3
Data set [28] can be described thus: Evaluated for ionization constant (pKa2) by titrations performed in absence of cosolvent and at a dielectric constant of 78. Particulars: no cosolvent, dielectric constant 78; read-out: pKa2.
Data set [29] is described as follows: Evaluated for ionization constant (pKa2) by titrations performed in presence of MeOH solvent at a dielectric constant of 49. As to conditions: MeOH cosolvent, dielectric constant 49; read-out: pKa2. In short, it runs like this:
as §1

Data set [30] can be described thus: Evaluated for ionization constant (pKa2) by titrations performed in presence of MeOH solvent at a dielectric constant of 56. As to conditions: MeOH cosolvent, dielectric constant 56; read-out: pKa2. In short, it runs like this: as §1
Data set [31] can be described thus: Evaluated for ionization constant (pKa2) by titrations performed in presence of MeOH solvent at a dielectric constant of 62. Particulars: MeOH cosolvent, dielectric constant 62; read-out: pKa2. In short, it runs like this:
as §1

Data set [32] in a line: Evaluated for ionization constant (pKa1) by titrations performed in absence of a cosolvent at a dielectric constant of 78. Particulars: no cosolvent, dielectric constant 78; read-out: pKa1.

Where only a bound is given, the exact number is not on record here.

`CCOC(=O)CN(CCN(CC(=O)OCC)Cc1ccccc1O)Cc1ccccc1O`: the pKa in data set [1] was 5.09; in data set [2] it was 5.25; in data set [3] it was 5.45; in data set [4], 5.7; in data set [5] it was 1.05; in data set [6], 1.21. The pKa in data set [7] was 1.42; in [8] it was 1.8; in data set [9] it was 11.8; in [10] it was 11.6; in data set [11], 10.9; in data set [15] it was 12.2. Moreover, the log partition coefficient (logP) was 3.35 in data set [12], 3.22 in [13] and 3.35 in data set [14].

In the case of `COC(=O)CN(CCN(CC(=O)[O-])Cc1ccccc1O)Cc1ccccc1O.[Na+]`, the pKa in data set [16] amounted to 0.97; in data set [17], 1.15; in data set [18], 7.67; in data set [19], 7.41; in data set [20], 7.48; in [21], 7.56. In addition, the pKa in data set [4] was found to be 7.68; in data set [22] it was 2.94; in data set [23], 2.77; in [24] it was 2.68; in [25] it was 2.61; in data set [8], 2.49. For the same compound, the pKa was found to be 0.9 in data set [26]; 1.3 in data set [27]; 10.9 in [28]; 12.2 in data set [29]; 12.1 in data set [30]; 11.8 in data set [31]. For the same compound, the pKa in data set [11] was determined as 11.5; in data set [32] it was 12.1. In addition, the logP in [12] is -0.29; in [13], less than -2; in [14], 0.5.
